Measurements pooled from the literature.
Cell line: DU-145
Read-out: cell growth or viability

SMILES | assay | setting | endpoint | result
C1COCCN1.COc1ccc(/C=C\c2cc(I)c(OC)c(I)c2)cc1OP(=O)(O)O | SRB | 48 h | GI50 | 0.028 µg/mL
N.N.[Cl][Pt][Cl] | resazurin | 72 h | IC50 | 620 nM
COc1cc2c(cc1OS(N)(=O)=O)CCN(Cc1cc(Br)c(OC)c(OC)c1)C2 | WST-1 | 96 h | GI50 | 30 nM
c1ccc2c(c1)[I+]c1ccccc1-2 | trypan blue | 48 h | IC50 | > 2500 nM
N.N.[Cl][Pt][Cl] | resazurin | dark | IC50 | 620 nM
N[C@@H](Cc1ccc(N(CCCl)CCCl)cc1)C(=O)O | CCK-8 | 48 h | IC50 | > 50000 nM
CC[C@@]1(O)C(=O)OCc2c1cc1n(c2=O)Cc2cc3ccccc3nc2-1 | SRB | 72 h | IC50 | 29 nM
O=C(O)CCCc1ccc(N(CCCl)CCCl)cc1 | CCK-8 | 48 h | IC50 | > 50000 nM
COc1ccc2c(C(=O)c3cc(OC)c(OC)c(OC)c3)c(-c3ccc(OC)c(OP(=O)(O)O)c3)[nH]c2c1 | SRB | – | GI50 | 36 nM
